Here are results for four compounds from ChEMBL document CHEMBL3351227, “Solving the supply of resveratrol tetramers from Papua New Guinean rainforest anisoptera species that inhibit bacterial type III secretion systems” (J Nat Prod, 2014).

A short description of experiment [1]: Inhibition of YopE in Yersinia pseudotuberculosis YPIII PIB102-Elux measured after 3 hrs 15 mins by luminescent reporter-gene assay. The method in brief: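 Strain was grown on LB agar with 25 μg/mL chloramphenicol for 48 h at 26 °C, then in BHI with chloramphenicol for 12−16 h at 26 °C. It was diluted to OD620 0.2, then 1 in 4 into Ca2+-depleted BHI (5 mM EGTA, 20 mM MgCl2). Compounds were tested at 10–100 μM. Incubation was 1 h at 26 °C, 3 h at 37 °C, then 15 min at 26 °C. Luminescence was read after adding 0.1% decanal, and IC50 was interpolated from dose–response.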

Experiment [2] in a line: Inhibition of YopH in Yersinia pseudotuberculosis YPIII PIB102-Elux using p-nitrophenyl phosphate as substrate measured after 3 hrs 15 mins by phosphatase enzyme assay. The method in brief: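 Same YopE-reporter culture and incubation, with Ca2+-depleted BHI and compounds at 10–100 μM. Before decanal addition, an aliquot went into pNPP (12.5 mM in 20 mM MES pH 5.0, 0.8 mM DTT). This was incubated 15 min at 37 °C, stopped with NaOH and read at 405 nm. IC50 was interpolated from dose–response curves. Bacteria in BHI with 2.5 mM Ca2+ were the negative control.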

Experiment [3] relates to Yersinia pseudotuberculosis YPIII. Description: Antimicrobial activity against Yersinia pseudotuberculosis YPIII PIB102-Elux at 364 uM by spectrophotometry. In kind it is functional.

The source made the active and inactive calls. No cut-off for these calls is given here.

For the compound `CN[C@@H]1[C@H](O[C@H]2[C@H](O[C@H]3[C@H](O)[C@@H](O)[C@H](N=C(N)N)[C@@H](O)[C@@H]3N=C(N)N)O[C@@H](C)[C@]2(O)C=O)O[C@@H](CO)[C@H](O)[C@H]1O` [STREPTOMYCIN], the values for the IC50 in experiment [1] and in experiment [2] were 38 µM and 31 µM, respectively.

For `Oc1ccc([C@@H]2c3c(O)cc(O)cc3[C@@H]3c4c(cc(O)c5c4[C@@H]2[C@H](c2ccc(O)cc2)[C@H]5c2cc(O)cc4c2[C@@H](c2cc(O)cc(O)c2)[C@H](c2ccc(O)cc2)O4)O[C@H]3c2ccc(O)cc2)cc1` [Vaticanol B], the values for the IC50 in experiment [1] and in experiment [2] were 9.9 µM and 3.3 µM, respectively.

On to `OC[C@H]1O[C@@H](Oc2cc3c4c(c2)[C@@H]([C@@H]2c5cc(O)cc6c5[C@@H](c5cc(O)cc(O)c5[C@H]2c2ccc(O)cc2)[C@H](c2ccc(O)cc2)O6)[C@H](c2ccc(O)cc2)c2c(O)cc(O)cc2[C@H]4[C@H](c2ccc(O)cc2)O3)[C@H](O)[C@@H](O)[C@@H]1O` [VATALBINOSIDE A], for which the values for the IC50 in experiment [1] and in experiment [2] were 12.5 µM and 4.5 µM, respectively. In addition, the result in experiment [3] was inactive.

Take `Oc1ccc([C@@H]2c3c(O)cc(O)cc3[C@@H]3c4c(cc(O)cc4[C@H]2[C@@H]2c4cc(O)cc5c4[C@@H](c4cc(O)cc(O)c4[C@H]2c2ccc(O)cc2)[C@H](c2ccc(O)cc2)O5)O[C@H]3c2ccc(O)cc2)cc1`: the IC50 in experiment [1] came out at 8.8 µM; in experiment [2], 2.9 µM. In experiment [3], the outcome was inactive.

One may read the IC50 as the concentration that inhibits the measured activity by half.
